# Experiments:
# [1] = molecular target: Histone deacetylase 1 (Homo sapiens, UniProt Q13547); experiment: Inhibition of recombinant HDAC1 assessed as inhibition of fluorogenic aminocoumarin release from substrate by trypsin-coupled biochemical assay
# Procedure, shortened: (§1)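 Trypsin-coupled fluorogenic assay. Substrate is an acetylated lysine tripeptide amide-linked to aminocoumarin (AMC). HDAC deacetylation allows trypsin to release AMC, and the fluorescence increase is read. Compound was tested at various concentrations and normalized to a DMSO control. IC50 was derived by non-linear regression fit.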
# [2] = molecular target: Histone deacetylase 2 (Homo sapiens, UniProt Q92769); experiment: Inhibition of recombinant HDAC2 assessed as inhibition of fluorogenic aminocoumarin release from substrate by trypsin-coupled biochemical assay
# Chain of Histone deacetylase 2 (Q92769 whole entry): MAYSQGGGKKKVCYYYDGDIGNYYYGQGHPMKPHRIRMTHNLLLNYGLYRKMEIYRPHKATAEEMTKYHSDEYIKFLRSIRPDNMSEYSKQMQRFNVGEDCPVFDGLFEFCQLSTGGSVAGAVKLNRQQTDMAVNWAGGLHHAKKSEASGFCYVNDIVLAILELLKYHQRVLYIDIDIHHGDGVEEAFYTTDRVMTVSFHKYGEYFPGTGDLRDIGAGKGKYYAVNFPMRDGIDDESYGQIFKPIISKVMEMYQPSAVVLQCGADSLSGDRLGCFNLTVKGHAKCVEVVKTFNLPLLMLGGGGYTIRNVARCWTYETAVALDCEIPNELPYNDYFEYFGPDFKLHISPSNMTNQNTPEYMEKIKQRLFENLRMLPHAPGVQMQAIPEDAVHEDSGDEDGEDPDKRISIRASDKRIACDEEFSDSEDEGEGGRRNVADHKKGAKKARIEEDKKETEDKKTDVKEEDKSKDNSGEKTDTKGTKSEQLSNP
# [3] = molecular target: Histone deacetylase 3 (Homo sapiens, UniProt O15379); experiment: Inhibition of recombinant HDAC3 assessed as inhibition of fluorogenic aminocoumarin release from substrate by trypsin-coupled biochemical assay; procedure, shortened: as §1
# Chain of Histone deacetylase 3 (O15379 whole entry): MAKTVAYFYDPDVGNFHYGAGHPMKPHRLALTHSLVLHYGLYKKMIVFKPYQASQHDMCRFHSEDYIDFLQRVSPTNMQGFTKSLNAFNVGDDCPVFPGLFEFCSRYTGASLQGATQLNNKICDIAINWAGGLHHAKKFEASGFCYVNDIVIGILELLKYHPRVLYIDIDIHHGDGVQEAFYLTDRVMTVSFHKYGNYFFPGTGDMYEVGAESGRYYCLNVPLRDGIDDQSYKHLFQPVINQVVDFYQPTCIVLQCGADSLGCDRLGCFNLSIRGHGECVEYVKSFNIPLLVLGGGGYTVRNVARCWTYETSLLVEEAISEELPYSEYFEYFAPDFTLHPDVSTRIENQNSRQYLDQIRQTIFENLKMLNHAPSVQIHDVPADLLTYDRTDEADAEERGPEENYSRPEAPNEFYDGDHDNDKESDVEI
# [4] = molecular target: Histone deacetylase 4 (Homo sapiens, UniProt P56524); experiment: Inhibition of recombinant HDAC4 assessed as inhibition of fluorogenic aminocoumarin release from substrate by trypsin-coupled biochemical assay; procedure, shortened: as §1
# Chain of Histone deacetylase 4 (P56524 whole entry): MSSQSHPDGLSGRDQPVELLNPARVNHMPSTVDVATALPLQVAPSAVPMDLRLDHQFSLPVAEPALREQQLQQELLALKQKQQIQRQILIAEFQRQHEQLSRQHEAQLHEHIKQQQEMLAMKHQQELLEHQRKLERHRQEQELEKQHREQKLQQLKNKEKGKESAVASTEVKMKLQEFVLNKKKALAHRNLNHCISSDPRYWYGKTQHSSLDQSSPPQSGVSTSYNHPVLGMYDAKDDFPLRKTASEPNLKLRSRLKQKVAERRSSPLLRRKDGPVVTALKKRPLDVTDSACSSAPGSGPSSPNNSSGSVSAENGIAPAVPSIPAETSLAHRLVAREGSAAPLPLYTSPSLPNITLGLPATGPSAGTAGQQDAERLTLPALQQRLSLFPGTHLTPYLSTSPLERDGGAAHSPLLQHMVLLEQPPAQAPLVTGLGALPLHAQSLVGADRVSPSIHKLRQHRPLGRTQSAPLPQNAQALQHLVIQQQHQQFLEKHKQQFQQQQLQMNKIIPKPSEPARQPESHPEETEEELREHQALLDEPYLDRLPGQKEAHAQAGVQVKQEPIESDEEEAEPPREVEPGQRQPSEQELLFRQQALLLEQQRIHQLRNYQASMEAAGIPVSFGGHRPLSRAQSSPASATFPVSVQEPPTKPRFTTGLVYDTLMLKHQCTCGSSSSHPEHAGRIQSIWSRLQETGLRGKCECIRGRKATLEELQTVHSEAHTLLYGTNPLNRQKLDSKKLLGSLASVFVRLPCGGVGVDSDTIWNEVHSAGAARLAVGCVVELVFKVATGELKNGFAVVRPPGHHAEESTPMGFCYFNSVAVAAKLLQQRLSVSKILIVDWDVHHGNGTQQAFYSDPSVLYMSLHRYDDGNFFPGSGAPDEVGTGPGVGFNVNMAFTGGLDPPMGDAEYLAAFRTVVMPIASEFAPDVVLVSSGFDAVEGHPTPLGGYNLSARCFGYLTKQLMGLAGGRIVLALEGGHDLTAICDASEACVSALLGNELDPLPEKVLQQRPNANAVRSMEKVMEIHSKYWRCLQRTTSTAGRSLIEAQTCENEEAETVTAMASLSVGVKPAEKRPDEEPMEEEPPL
# [5] = molecular target: Histone deacetylase 5 (Homo sapiens, UniProt Q9UQL6); experiment: Inhibition of recombinant HDAC5 assessed as inhibition of fluorogenic aminocoumarin release from substrate by trypsin-coupled biochemical assay; procedure, shortened: as §1
# Chain of Histone deacetylase 5 (Q9UQL6 whole entry): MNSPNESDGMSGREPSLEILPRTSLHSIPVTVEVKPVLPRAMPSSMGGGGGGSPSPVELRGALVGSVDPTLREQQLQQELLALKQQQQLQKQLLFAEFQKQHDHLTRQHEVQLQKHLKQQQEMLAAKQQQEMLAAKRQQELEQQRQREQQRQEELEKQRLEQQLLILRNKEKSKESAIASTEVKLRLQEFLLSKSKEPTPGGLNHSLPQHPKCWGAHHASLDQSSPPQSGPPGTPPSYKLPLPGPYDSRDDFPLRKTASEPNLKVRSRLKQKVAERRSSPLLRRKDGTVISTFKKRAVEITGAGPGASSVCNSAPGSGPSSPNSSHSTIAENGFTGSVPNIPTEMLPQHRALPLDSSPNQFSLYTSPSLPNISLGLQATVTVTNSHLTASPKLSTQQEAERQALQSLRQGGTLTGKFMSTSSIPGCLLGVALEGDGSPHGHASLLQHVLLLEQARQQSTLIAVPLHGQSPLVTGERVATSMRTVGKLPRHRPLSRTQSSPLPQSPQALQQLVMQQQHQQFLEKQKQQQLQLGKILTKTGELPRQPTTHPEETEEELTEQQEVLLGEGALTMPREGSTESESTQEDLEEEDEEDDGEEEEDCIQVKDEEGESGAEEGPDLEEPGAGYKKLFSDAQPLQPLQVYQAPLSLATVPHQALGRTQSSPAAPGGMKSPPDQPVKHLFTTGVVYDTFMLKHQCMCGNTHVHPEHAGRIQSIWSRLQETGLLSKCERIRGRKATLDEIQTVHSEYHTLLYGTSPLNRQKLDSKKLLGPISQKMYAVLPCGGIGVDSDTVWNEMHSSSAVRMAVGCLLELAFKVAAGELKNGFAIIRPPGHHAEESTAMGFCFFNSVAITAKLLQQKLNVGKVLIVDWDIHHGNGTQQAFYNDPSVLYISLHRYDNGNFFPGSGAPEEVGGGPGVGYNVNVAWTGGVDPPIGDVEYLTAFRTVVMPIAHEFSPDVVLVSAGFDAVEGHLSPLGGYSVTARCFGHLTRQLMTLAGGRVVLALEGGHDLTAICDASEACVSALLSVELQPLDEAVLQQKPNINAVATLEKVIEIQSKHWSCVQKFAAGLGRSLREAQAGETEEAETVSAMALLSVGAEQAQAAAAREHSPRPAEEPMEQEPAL
# [6] = molecular target: T1, Protein deacetylase HDAC6 (Homo sapiens, UniProt Q9UBN7); experiment: Inhibition of recombinant HDAC6 assessed as inhibition of fluorogenic aminocoumarin release from substrate by trypsin-coupled biochemical assay; procedure, shortened: as §1
# T1 sequence (Q9UBN7 whole entry): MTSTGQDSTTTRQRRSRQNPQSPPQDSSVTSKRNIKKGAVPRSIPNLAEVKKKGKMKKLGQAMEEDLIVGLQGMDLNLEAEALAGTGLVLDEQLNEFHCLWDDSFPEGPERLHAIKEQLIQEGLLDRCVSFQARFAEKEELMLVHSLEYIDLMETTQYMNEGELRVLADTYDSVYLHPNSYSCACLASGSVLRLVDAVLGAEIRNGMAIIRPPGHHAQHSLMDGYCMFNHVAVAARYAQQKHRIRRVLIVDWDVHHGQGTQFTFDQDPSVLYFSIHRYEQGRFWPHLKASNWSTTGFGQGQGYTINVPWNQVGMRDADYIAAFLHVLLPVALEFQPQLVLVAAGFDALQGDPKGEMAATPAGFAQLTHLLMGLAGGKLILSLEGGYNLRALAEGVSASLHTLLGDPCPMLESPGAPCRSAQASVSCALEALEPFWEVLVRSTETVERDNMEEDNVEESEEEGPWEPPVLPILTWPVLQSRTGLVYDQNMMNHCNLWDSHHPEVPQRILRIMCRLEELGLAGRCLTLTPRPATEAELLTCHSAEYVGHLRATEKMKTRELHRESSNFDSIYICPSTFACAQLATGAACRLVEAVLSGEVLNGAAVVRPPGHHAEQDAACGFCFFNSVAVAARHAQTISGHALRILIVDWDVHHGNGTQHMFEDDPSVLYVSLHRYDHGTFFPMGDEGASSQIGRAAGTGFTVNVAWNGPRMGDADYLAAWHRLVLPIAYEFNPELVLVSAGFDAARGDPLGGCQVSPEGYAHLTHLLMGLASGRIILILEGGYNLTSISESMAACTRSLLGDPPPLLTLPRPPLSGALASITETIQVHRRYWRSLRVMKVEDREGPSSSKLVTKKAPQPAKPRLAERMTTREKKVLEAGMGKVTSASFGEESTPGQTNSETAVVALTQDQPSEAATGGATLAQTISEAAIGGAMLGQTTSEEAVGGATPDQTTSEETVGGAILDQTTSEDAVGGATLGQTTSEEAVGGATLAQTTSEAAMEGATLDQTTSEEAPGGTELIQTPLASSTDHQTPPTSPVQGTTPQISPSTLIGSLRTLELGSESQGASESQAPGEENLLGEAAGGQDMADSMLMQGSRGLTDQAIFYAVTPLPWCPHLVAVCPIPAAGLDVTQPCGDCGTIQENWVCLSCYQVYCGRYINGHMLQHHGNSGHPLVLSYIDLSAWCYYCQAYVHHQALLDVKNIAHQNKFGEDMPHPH
# [7] = molecular target: T2, Histone deacetylase 7 (Homo sapiens, UniProt Q8WUI4); experiment: Inhibition of recombinant HDAC7 assessed as inhibition of fluorogenic aminocoumarin release from substrate by trypsin-coupled biochemical assay
# T2 sequence (Q8WUI4 whole entry): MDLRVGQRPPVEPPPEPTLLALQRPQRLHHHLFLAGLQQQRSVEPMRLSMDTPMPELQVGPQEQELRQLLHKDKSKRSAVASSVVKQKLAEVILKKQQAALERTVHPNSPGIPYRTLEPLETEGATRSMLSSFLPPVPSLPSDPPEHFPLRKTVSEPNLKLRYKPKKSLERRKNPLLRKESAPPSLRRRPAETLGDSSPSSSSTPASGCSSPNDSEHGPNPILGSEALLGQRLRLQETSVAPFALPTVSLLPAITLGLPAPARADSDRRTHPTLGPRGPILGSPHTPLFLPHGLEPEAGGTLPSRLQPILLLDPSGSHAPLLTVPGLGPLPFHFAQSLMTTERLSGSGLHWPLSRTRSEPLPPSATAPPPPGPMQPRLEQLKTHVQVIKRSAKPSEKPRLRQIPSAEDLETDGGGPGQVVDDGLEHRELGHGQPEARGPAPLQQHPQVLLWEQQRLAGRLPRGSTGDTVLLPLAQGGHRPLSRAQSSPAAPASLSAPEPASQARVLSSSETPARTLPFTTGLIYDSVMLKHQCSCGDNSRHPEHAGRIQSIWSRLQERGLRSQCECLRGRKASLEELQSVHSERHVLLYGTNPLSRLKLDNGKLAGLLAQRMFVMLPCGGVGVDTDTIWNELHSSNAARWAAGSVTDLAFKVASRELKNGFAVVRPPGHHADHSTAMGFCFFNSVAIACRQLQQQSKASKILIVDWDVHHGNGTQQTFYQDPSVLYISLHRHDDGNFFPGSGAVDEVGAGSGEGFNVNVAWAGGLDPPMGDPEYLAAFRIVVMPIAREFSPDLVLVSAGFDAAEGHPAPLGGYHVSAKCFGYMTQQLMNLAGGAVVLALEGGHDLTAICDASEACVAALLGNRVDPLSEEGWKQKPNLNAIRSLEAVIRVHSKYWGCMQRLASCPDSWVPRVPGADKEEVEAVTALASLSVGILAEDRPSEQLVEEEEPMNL
# [8] = molecular target: T3, Histone deacetylase 8 (Homo sapiens, UniProt Q9BY41); experiment: Inhibition of recombinant HDAC8 assessed as inhibition of fluorogenic aminocoumarin release from substrate by trypsin-coupled biochemical assay; procedure, shortened: as §1
# T3 sequence (Q9BY41 whole entry): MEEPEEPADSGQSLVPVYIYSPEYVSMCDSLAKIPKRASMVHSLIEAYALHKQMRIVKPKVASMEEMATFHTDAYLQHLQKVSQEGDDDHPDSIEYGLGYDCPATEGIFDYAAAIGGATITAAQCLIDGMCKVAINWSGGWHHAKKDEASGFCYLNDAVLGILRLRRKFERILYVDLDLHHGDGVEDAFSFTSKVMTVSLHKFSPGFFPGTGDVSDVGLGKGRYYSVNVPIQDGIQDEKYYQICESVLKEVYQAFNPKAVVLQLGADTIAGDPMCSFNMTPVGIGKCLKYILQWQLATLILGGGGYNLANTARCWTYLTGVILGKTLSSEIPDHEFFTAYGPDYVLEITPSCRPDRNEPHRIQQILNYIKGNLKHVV
# [9] = molecular target: Histone deacetylase 9 (Homo sapiens, UniProt Q9UKV0); experiment: Inhibition of recombinant HDAC9 assessed as inhibition of fluorogenic aminocoumarin release from substrate by trypsin-coupled biochemical assay; procedure, shortened: as §1
# Chain of Histone deacetylase 9 (Q9UKV0 whole entry): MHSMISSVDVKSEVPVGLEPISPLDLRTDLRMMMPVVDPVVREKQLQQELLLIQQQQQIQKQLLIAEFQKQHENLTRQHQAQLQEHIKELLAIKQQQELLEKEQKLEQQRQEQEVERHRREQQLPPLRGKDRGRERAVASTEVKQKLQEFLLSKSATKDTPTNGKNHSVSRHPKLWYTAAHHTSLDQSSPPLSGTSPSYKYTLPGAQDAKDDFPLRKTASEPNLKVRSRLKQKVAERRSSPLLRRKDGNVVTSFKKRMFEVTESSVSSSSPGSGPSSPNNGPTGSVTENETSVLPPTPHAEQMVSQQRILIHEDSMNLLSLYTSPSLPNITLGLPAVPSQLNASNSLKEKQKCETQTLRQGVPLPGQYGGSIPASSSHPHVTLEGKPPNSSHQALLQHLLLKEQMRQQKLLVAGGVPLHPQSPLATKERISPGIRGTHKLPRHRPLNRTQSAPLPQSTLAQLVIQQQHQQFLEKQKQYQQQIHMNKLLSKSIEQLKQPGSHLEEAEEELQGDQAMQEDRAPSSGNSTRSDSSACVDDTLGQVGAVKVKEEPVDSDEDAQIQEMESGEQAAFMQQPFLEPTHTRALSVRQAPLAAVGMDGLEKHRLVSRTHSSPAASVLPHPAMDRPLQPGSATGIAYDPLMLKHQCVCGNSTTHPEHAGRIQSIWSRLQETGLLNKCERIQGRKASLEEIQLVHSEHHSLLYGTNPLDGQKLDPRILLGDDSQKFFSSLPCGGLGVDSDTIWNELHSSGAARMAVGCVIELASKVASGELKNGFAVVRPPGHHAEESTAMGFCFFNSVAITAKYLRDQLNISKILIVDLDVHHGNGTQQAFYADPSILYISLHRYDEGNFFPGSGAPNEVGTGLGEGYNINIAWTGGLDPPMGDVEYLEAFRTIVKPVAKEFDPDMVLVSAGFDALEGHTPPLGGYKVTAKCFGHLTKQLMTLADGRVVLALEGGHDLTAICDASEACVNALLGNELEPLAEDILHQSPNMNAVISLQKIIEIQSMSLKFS
# Chain of Histone deacetylase 1 (Q13547 whole entry): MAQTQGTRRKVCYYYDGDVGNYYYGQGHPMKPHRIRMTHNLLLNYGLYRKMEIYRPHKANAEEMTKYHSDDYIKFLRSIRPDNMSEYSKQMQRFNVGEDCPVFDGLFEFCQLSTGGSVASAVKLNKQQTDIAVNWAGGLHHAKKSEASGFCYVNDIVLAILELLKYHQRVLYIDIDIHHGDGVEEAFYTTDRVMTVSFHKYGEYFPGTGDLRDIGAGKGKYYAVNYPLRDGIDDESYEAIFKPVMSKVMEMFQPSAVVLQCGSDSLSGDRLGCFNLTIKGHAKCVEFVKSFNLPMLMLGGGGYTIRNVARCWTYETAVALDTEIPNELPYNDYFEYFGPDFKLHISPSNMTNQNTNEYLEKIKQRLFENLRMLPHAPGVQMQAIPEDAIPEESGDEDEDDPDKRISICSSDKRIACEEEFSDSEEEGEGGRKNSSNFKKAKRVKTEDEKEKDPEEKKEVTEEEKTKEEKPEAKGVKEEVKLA
IC50 [1] [µM],IC50 [2] [µM],IC50 [3] [µM],IC50 [4] [µM],IC50 [5] [µM],IC50 [6] [µM],IC50 [7] [µM],IC50 [8] [µM],IC50 [9] [µM],SMILES
> 100,> 100,> 100,> 100,> 100,> 100,> 100,> 100,> 100,CC(=O)Nc1ccc(C(=O)COc2cc(C)cc(=O)[nH]2)cc1
> 100,> 100,> 100,> 100,> 100,> 100,> 100,> 100,> 100,Cc1cc(=O)[nH]c(SCC(=O)NCCCCc2ccccc2)n1
> 100,> 100,> 100,> 100,> 100,> 100,> 100,> 100,> 100,CC(=O)CSc1nc(C)cc(=O)[nH]1
> 100,> 100,> 100,> 100,> 100,> 100,> 100,> 100,> 100,CC(=O)Nc1ccc(C(=O)CSc2cccc(O)c2)cc1
> 100,> 100,> 100,> 100,> 100,16.7,> 100,> 100,> 100,Cc1cc(O)nc(SCC(=O)c2ccc(O)c(O)c2)n1
> 100,> 100,> 100,> 100,94.3,> 100,> 100,> 100,> 100,Cc1cc(=O)[nH]c(SCC(=O)c2ccc(C(C)(C)C)cc2)n1
> 100,> 100,> 100,> 100,> 100,24.8,> 100,> 100,> 100,Cc1cc(O)nc(SCC(=O)c2cccs2)n1
> 100,> 100,> 100,> 100,> 100,> 100,> 100,> 100,> 100,CC(=O)Nc1ccc(C(=O)CSc2nc(C)cc(C)n2)cc1
> 100,> 100,> 100,> 100,> 100,> 100,13.7,> 100,> 100,Cc1cc(O)nc(SCC(=O)c2ccccc2)n1
82.3,67,86.4,> 100,> 100,12.9,> 100,> 100,> 100,Cc1cc(O)nc(SCC(=O)c2ccc(Cl)cc2)n1

# Continued, molecule first:
SMILES,IC50 [1] [µM],IC50 [2] [µM],IC50 [3] [µM],IC50 [4] [µM],IC50 [5] [µM],IC50 [6] [µM],IC50 [7] [µM],IC50 [8] [µM],IC50 [9] [µM]
CC(=O)Nc1ccc(C(=O)CSc2nccc(C)n2)cc1,> 100,> 100,> 100,> 100,> 100,> 100,> 100,> 100,> 100
CC(=O)N(C)c1ccc(C(=O)CSc2nc(C)cc(O)n2)cc1,> 100,> 100,> 100,> 100,> 100,> 100,> 100,> 100,> 100
Cc1cc(O)nc(SCC(=O)NCCc2ccccc2)n1,> 100,> 100,> 100,> 100,> 100,> 100,> 100,> 100,> 100
Cc1cc(=O)[nH]c(SCC(=O)c2ccc(NC(=O)c3ccccc3)cc2)n1,> 100,> 100,> 100,> 100,> 100,10.8,> 100,> 100,> 100
COc1cc(C)nc(SCC(=O)c2ccc(NC(C)=O)cc2)n1,> 100,> 100,> 100,> 100,> 100,> 100,> 100,> 100,> 100
CC(=O)Nc1ccc(C(O)CSc2nc(C)cc(O)n2)cc1 (stereo not given),> 100,> 100,> 100,> 100,> 100,> 100,> 100,> 100,> 100
Cc1cc(=O)[nH]c(SCC(=O)c2ccc3c(c2)OCCO3)n1,> 100,> 100,> 100,> 100,> 100,> 100,> 100,> 100,> 100
CC(=O)Nc1ccc(C(=O)COc2nc(C)cc(O)n2)cc1,> 100,> 100,> 100,54.2,16.7,88,–,> 100,11.7
Cc1cc(=O)[nH]c(SCC(=O)NCCCCCCc2ccccc2)n1,> 100,> 100,> 100,> 100,> 100,> 100,> 100,> 100,> 100

# Source: ChEMBL document CHEMBL1800036, “A novel HDAC inhibitor with a hydroxy-pyrimidine scaffold” (Bioorg Med Chem Lett, 2011)
